As a reminder, the IC50 is the concentration needed to halve the response being measured. The low end stands for greater potency in that assay, the high end for weaker potency in that assay. Usually Tm stands for the temperature at which the thermal transition is half complete.

Data on 3 molecules can be found in ChEMBL document CHEMBL2203053, “DNA binding acridine-thiazolidinone agents affecting intracellular glutathione” (Bioorg Med Chem, 2012).

For data set [1], the system named is Nucleic Acid. Briefly: Binding affinity to calf thymus DNA assessed as binding constant by spectrofluorimetry based McGhee von Hippel method. The settings on record: Bos taurus. It counts as nucleic-acid assay. Summed up:
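Fluorescence titration used compound at 26.7 µM in 0.01 M Tris buffer (pH 7.4, 24 °C). ctDNA was added stepwise from 0 to 32 µM bp at 2 µM intervals until spectra stopped changing. Excitation was 384 nm and emission was read at 410–470 nm. Binding constant K was derived by the McGhee–von Hippel method from Scatchard plot data.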

Data set [2] has as its system L1210. Briefly: Cytotoxicity against mouse L1210 cells after 72 hrs by MTT assay. It counts as functional, cell-based. The settings on record: L1210, 72 h. Put shortly: (§1)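 HL-60, L1210 and A2780 cells were grown in RPMI 1640 with 10% FBS, penicillin and streptomycin at 37 °C, 5% CO₂; HL-60 and A2780 medium also had 2 mM glutamine. Cells were exposed to 0–30 µM for 48 or 72 h. Viability was read by MTT microculture tetrazolium assay and IC50 was determined.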
For orientation: Tetrazolium assays rely on reduction of a dye to a coloured formazan, in cell work by metabolically active cells.

Data set [3] deals with HL-60. Briefly: Decrease in intracellular glutathione level in human HL60 cells at 2 uM after 24 hrs by spectrophotometric analysis. It counts as functional, cell-based.
Data set [4] relates to Nucleic Acid. Briefly: Binding affinity to calf thymus DNA assessed as bathochromic shift at 25 uM by UV-visible spectrophotometry. Format: nucleic-acid assay. The settings on record: Bos taurus. Summed up:
(§2)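 Absorption spectra were taken in 0.01 M Tris buffer, pH 7.4. Compounds were diluted from DMSO stock to a final 25 µM. Sonicated calf thymus DNA in TE buffer was added at 0–30 µM bp, with concentration set by A260. Shift of λmax (free vs bound) and % hypochromicity were recorded.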

The test system of data set [5] is Nucleic Acid. Briefly: Binding affinity to calf thymus DNA assessed as hypochromicity at 25 uM by UV-visible spectrophotometry. Format: nucleic-acid assay. The settings on record: Bos taurus. Summed up:
as §2

Data set [6] has as its system HL-60. Briefly: Drug uptake in human HL60 cells at 5 uM after 4 hrs by Hoechst staining based fluorescence microscopy. Format: ADME, cell-based. The settings on record: hl-60, 4 h. Put shortly: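 HL-60 cells were exposed to 5 µM for 4 h at 37 °C, 5% CO₂, then washed in PBS. Intrinsic blue fluorescence was viewed by optical and fluorescence microscopy. Untreated control cells were stained with Hoechst 33342 (10 µM, 10 min).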

Data set [7] has as its system A2780. Briefly: Drug uptake in human A2780 cells at 5 uM after 4 hrs by Hoechst staining based fluorescence microscopy. It counts as ADME, cell-based. The settings on record: a2780, 4 h.
Data set [8] relates to Nucleic Acid. Briefly: Ratio of proflavine K to compound K for calf thymus DNA by spectrofluorimetry based McGhee von Hippel method. It counts as nucleic-acid assay. The settings on record: Bos taurus.
Data set [9] concerns HL-60. Briefly: Cytotoxicity against human HL60 cells after 48 hrs using trypan blue exclusion staining by DCC method. Format: functional, cell-based. The settings on record: HL-60, 48 h. Put shortly: (§3)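 For trypan blue dye-exclusion direct cell counting, HL-60 cells were seeded at 1 × 10⁵ cells/mL. Compound at 0–10 µM, or 1% DMSO control, was added after 24 h. Viable counts were taken after 24, 48 and 72 h. IC50 (50% inhibition of viability) came from growth curves, as mean ± S.D., n = 3.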

Data set [10] concerns L1210. Briefly: Cytotoxicity against mouse L1210 cells after 48 hrs by MTT assay. Format: functional, cell-based. The settings on record: L1210, 48 h. Summed up: as §1
In data set [11] the test system is A2780. Briefly: Cytotoxicity against human A2780 cells after 72 hrs by MTT assay. It counts as functional, cell-based. The settings on record: A2780, 72 h. Summed up:
as §1

For data set [12], the system named is Nucleic Acid. Briefly: Binding affinity to calf thymus DNA assessed as melting temperature at 5 uM at pH 7.1 by thermal denaturation assay. The settings on record: Bos taurus. It counts as nucleic-acid assay.
In data set [13] the test system is HL-60. Briefly: Cytotoxicity against human HL60 cells after 72 hrs by MTT assay. Format: functional, cell-based. The settings on record: HL-60, 72 h. Put shortly: as §1
Data set [14] has as its system HL-60. Briefly: Decrease in intracellular glutathione level in human HL60 cells at 2 uM after 2 hrs by spectrophotometric analysis. It counts as functional, cell-based.
Data set [15] concerns HL-60. Briefly: Induction of necrosis in human HL60 cells assessed as cell shrinking at 5 uM after 24 hrs by propidium iodide staining based fluorescence microscopy. Format: functional.
The test system of data set [16] is HL-60. Briefly: Cytotoxicity against human HL60 cells after 72 hrs using trypan blue exclusion staining by DCC method. It counts as functional, cell-based. The settings on record: HL-60, 72 h. Summed up: as §3
In data set [17] the test system is Nucleic Acid. Briefly: Ratio of acridine orange K to compound K for calf thymus DNA by spectrofluorimetry based McGhee von Hippel method. Format: nucleic-acid assay. The settings on record: Bos taurus.
The test system of data set [18] is HL-60. Briefly: Cytotoxicity against BSO pretreated human HL60 cells assessed as cell viability at 3 uM treated 6 hrs after BSO addition measured after 48 hrs by trypan blue exclusion assay. It counts as functional, cell-based. Put shortly: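 HL-60 cells were pretreated 6 h with L-buthionine-sulfoximine (10 µM), then exposed to 1.5, 3.0 or 1.0 µM compound for 48 h. Viable cells were counted by trypan blue staining and expressed as percentage of all cells.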

For data set [19], the system named is HL-60. Briefly: Cytotoxicity against human HL60 cells after 48 hrs by MTT assay. Format: functional, cell-based. The settings on record: HL-60, 48 h. Summed up:
as §1

For data set [20], the system named is A2780. Briefly: Cytotoxicity against human A2780 cells after 48 hrs by MTT assay. The settings on record: A2780, 48 h. Format: functional, cell-based. Summed up: as §1
Data set [21] has as its system Nucleic Acid. Briefly: Ratio of daunomycin K to compound K for calf thymus DNA by spectrofluorimetry based McGhee von Hippel method. Format: nucleic-acid assay. The settings on record: Bos taurus.

Calls of active or inactive are those of the source. The calls are words filed in the database; no cut-off is given here. Bounds are passed on as bounds.

With `COc1cccc2c1C(=O)c1c(O)c3c(c(O)c1C2=O)C[C@@](O)(C(C)=O)C[C@@H]3O[C@H]1C[C@H](N)[C@H](O)[C@H](C)O1`, the K in data set [1] was determined as 7.09 ×10⁵ /M.
For `COC(=O)/C=C1\S/C(=N\c2c3ccccc3nc3ccccc23)N(C(C)(C)C)C1=O`, the IC50 is 20.9 µM in data set [2]; 3.5 µM in [9]; 17.9 µM in [10]; 23.7 µM in data set [11]; 3.7 µM in data set [13]; 2800 nM in [16]. Besides, the values for the IC50 in [19] and in data set [20] were 5.4 µM and more than 30 µM, respectively. In data set [3], the outcome was inactive. For the same molecule, the outcome in data set [4], in [14], in data set [15] and in data set [18] was Active. The Activity in data set [5] amounted to 31.2%. For the same molecule, the Drug uptake result in data set [6] and in [7] was “Active” each time. Moreover, the Ratio in data set [8], in data set [17] and in data set [21] was 10 throughout. Also, the K in data set [1] came out at 1.37 ×10⁶ /M. Besides, in [12], the Tm amounted to 74 °C.
On to `CN(C)c1ccc2cc3ccc(N(C)C)cc3nc2c1`, for which, in data set [1], the K was 3.19 ×10⁵ /M.
